# Laboratory results as given in article PMC6061410 (Clinical Drug Investigation, 2018).
# “Also recorded” adds a separate entry of the source.
# Test system: healthy young and healthy elderly subjects
# Assay: Safety and tolerability
# Format: in vivo, human
# Procedure, shortened: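 Adverse events were recorded by system organ class and preferred term in the treated set. This was 84 healthy young or elderly subjects randomised 3:1 to oral drug or placebo over 14 days, across seven ascending dose groups with a safety review before each escalation. Changes were assessed against the last pre-dose baseline measurement.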
structure (smiles),measurement,setting,value
C[C@@H](Oc1ccc(S(C)(=O)=O)cc1C(=O)N1C[C@@H]2C[C@]2(c2cc(C(F)(F)F)on2)C1)C(F)(F)F [BI 425809],intensity of treatment-emergent AEs,all dose groups,mild-to-moderate; also recorded: mild or moderate
same,intensity of eye disorders,both age groups,mild
same,subjects who reported one or more AEs,elderly subjects receiving the active drug,88.9%
same,subjects with drug-related AEs,elderly subjects who received BI 425809,77.8%
same,Back pain,"elderly, 25 mg QD",1 (11.1) n (%)
same,Constipation,"elderly, 25 mg QD",0 (–) n (%)
same,Dizziness,"elderly, 25 mg QD",1 (11.1) n (%)
same,Eye disorders,"elderly, 25 mg QD",1 (11.1) n (%)
same,Folliculitis,"elderly, 25 mg QD",2 (22.2) n (%)
same,Gastrointestinal disorders,"elderly, 25 mg QD",6 (66.7) n (%)
same,General disorders and administration site conditions,"elderly, 25 mg QD",2 (22.2) n (%)
same,Hard faeces,"elderly, 25 mg QD",2 (22.2) n (%)
same,Headache,"elderly, 25 mg QD",1 (11.1) n (%)
same,Infections and infestations,"elderly, 25 mg QD",3 (33.3) n (%)
same,"Injury, poisoning and procedural complications","elderly, 25 mg QD",2 (22.2) n (%)
same,Musculoskeletal and connective tissue disorders,"elderly, 25 mg QD",1 (11.1) n (%)
same,Nasopharyngitis,"elderly, 25 mg QD",1 (11.1) n (%)
same,Nausea,"elderly, 25 mg QD",1 (11.1) n (%)
same,Nervous system disorder,"elderly, 25 mg QD",2 (22.2) n (%)
same,Psychiatric disorders,"elderly, 25 mg QD",2 (22.2) n (%)
same,Subjects with AEs leading to study discontinuation,"elderly, 25 mg QD",0 (–) n (%)
same,Subjects with investigator-defined drug-related AEs,"elderly, 25 mg QD",6 (66.7) n (%)
same,Total with AEs,"elderly, 25 mg QD",8 (88.9) n (%)
same,Venepuncture site haematoma,"elderly, 25 mg QD",1 (11.1) n (%)
same,Vomiting,"elderly, 25 mg QD",1 (11.1) n (%)
same,Back pain,"elderly, 50 mg QD",1 (11.1) n (%)
same,Constipation,"elderly, 50 mg QD",4 (44.4) n (%)
same,Dizziness,"elderly, 50 mg QD",2 (22.2) n (%)
same,Eye disorders,"elderly, 50 mg QD",1 (11.1) n (%)
same,Folliculitis,"elderly, 50 mg QD",1 (11.1) n (%)
same,Gastrointestinal disorders,"elderly, 50 mg QD",5 (55.6) n (%)
same,General disorders and administration site conditions,"elderly, 50 mg QD",4 (44.4) n (%)
same,Hard faeces,"elderly, 50 mg QD",0 (–) n (%)
same,Headache,"elderly, 50 mg QD",1 (11.1) n (%)
same,Infections and infestations,"elderly, 50 mg QD",3 (33.3) n (%)
same,"Injury, poisoning and procedural complications","elderly, 50 mg QD",0 (–) n (%)
same,Musculoskeletal and connective tissue disorders,"elderly, 50 mg QD",2 (22.2) n (%)
same,Nasopharyngitis,"elderly, 50 mg QD",1 (11.1) n (%)
same,Nausea,"elderly, 50 mg QD",1 (11.1) n (%)
same,Nervous system disorder,"elderly, 50 mg QD",3 (33.3) n (%)
same,Psychiatric disorders,"elderly, 50 mg QD",2 (22.2) n (%)
same,Subjects with AEs leading to study discontinuation,"elderly, 50 mg QD",1 (11.1) n (%)
same,Subjects with investigator-defined drug-related AEs,"elderly, 50 mg QD",8 (88.9) n (%)
same,Total with AEs,"elderly, 50 mg QD",8 (88.9) n (%)
same,Venepuncture site haematoma,"elderly, 50 mg QD",4 (44.4) n (%)
same,Vomiting,"elderly, 50 mg QD",1 (11.1) n (%)
same,Back pain,"elderly, Total BI n = 18",2 (11.1) n (%)
same,Constipation,"elderly, Total BI n = 18",4 (22.2) n (%)
same,Dizziness,"elderly, Total BI n = 18",3 (16.7) n (%)
same,Eye disorders,"elderly, Total BI n = 18",2 (11.1) n (%)
same,Folliculitis,"elderly, Total BI n = 18",3 (16.7) n (%)
same,Gastrointestinal disorders,"elderly, Total BI n = 18",11 (61.1) n (%)
same,General disorders and administration site conditions,"elderly, Total BI n = 18",6 (33.3) n (%)
same,Hard faeces,"elderly, Total BI n = 18",2 (11.1) n (%)
same,Headache,"elderly, Total BI n = 18",2 (11.1) n (%)
same,Infections and infestations,"elderly, Total BI n = 18",6 (33.3) n (%)
same,"Injury, poisoning and procedural complications","elderly, Total BI n = 18",2 (11.1) n (%)
same,Musculoskeletal and connective tissue disorders,"elderly, Total BI n = 18",3 (16.7) n (%)
same,Nasopharyngitis,"elderly, Total BI n = 18",2 (11.1) n (%)
same,Nausea,"elderly, Total BI n = 18",2 (11.1) n (%)
same,Nervous system disorder,"elderly, Total BI n = 18",5 (27.8) n (%)
same,Psychiatric disorders,"elderly, Total BI n = 18",4 (22.2) n (%)
same,Subjects with AEs leading to study discontinuation,"elderly, Total BI n = 18",1 (5.6) n (%)
same,Subjects with investigator-defined drug-related AEs,"elderly, Total BI n = 18",14 (77.8) n (%)
same,Total with AEs,"elderly, Total BI n = 18",16 (88.9) n (%)
same,Vomiting,"elderly, Total BI n = 18",2 (11.1) n (%)
same,dose dependency of AEs,frequency of subjects with drug-related AE across treatment groups,no dose dependency was observed; also recorded: not dose dependent
same,tolerability,"multiple doses 10–75 mg QD or 75 mg BID (young), 25 or 50 mg QD (elderly)",generally well tolerated
same,serious AEs,"part 1, all dose groups",no serious adverse events occurred; also recorded: no serious AEs were reported
same,subjects who experienced one or more AEs,"young subjects, part 1, active-treatment arm",66.7%
same,subjects with drug-related AEs,"young subjects, part 1, receiving BI 425809",60.0%
same,Dizziness,"young, part 1, 10 mg QD",1 (11.1) n (%)
same,Eye disorders,"young, part 1, 10 mg QD",0 (–) n (%)
same,Gastrointestinal disorders,"young, part 1, 10 mg QD",0 (–) n (%)
same,General disorders and administration site conditions,"young, part 1, 10 mg QD",0 (–) n (%)
same,Headache,"young, part 1, 10 mg QD",3 (33.3) n (%)
same,Infections and infestations,"young, part 1, 10 mg QD",1 (11.1) n (%)
same,Insomnia,"young, part 1, 10 mg QD",0 (–) n (%)
same,Musculoskeletal and connective tissue disorders,"young, part 1, 10 mg QD",1 (11.1) n (%)
same,Nasopharyngitis,"young, part 1, 10 mg QD",0 (–) n (%)
same,Nervous system disorder,"young, part 1, 10 mg QD",4 (44.4) n (%)
same,Ocular discomfort,"young, part 1, 10 mg QD",0 (–) n (%)
same,Psychiatric disorders,"young, part 1, 10 mg QD",0 (–) n (%)
same,Subjects with AEs leading to study discontinuation,"young, part 1, 10 mg QD",0 (–) n (%)
same,Subjects with investigator-defined drug-related AEs,"young, part 1, 10 mg QD",4 (44.4) n (%)
same,Total with AEs,"young, part 1, 10 mg QD",5 (55.6) n (%)
same,Vision blurred,"young, part 1, 10 mg QD",0 (–) n (%)
same,Dizziness,"young, part 1, 25 mg QD",0 (–) n (%)
same,Eye disorders,"young, part 1, 25 mg QD",2 (22.2) n (%)
